Results: PubChem BioAssay AID624401 (The Scripps Research Institute Molecular Screening Center, 2012)
Active and inactive are the calls of the source.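 Rule for the calls: active = activation of 20% or more; inactive = activation below 20%, including negative responses.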

Biological target: Aryl hydrocarbon receptor (Homo sapiens) (UniProt P35869)
Assay: AhR reporter activation, late-stage follow-up, counter-screen for AHR activator project, luminescence, HG2L7.5c1 cells, set 2 (AID 624401)
Details: HG2L7.5c1 HepG2 DRE-luciferase reporter, 24 h
Outline: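 Assay system: HepG2-derived HG2L7.5c1 AHR luciferase reporter cells. Probe or stimulus: reporter construct with MMTV promoter plus 20 murine CYP1A1 DREs. Times: 24 h compound exposure, 37 °C. Measured by: lysate luminescence. Read-out basis: % of maximal TCDD response, Hill-fit EC50. Controls: maximal TCDD induction as high control. Replicates: triplicate wells per compound.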

Sequence of Aryl hydrocarbon receptor (Homo sapiens) (P35869 whole entry, looked up): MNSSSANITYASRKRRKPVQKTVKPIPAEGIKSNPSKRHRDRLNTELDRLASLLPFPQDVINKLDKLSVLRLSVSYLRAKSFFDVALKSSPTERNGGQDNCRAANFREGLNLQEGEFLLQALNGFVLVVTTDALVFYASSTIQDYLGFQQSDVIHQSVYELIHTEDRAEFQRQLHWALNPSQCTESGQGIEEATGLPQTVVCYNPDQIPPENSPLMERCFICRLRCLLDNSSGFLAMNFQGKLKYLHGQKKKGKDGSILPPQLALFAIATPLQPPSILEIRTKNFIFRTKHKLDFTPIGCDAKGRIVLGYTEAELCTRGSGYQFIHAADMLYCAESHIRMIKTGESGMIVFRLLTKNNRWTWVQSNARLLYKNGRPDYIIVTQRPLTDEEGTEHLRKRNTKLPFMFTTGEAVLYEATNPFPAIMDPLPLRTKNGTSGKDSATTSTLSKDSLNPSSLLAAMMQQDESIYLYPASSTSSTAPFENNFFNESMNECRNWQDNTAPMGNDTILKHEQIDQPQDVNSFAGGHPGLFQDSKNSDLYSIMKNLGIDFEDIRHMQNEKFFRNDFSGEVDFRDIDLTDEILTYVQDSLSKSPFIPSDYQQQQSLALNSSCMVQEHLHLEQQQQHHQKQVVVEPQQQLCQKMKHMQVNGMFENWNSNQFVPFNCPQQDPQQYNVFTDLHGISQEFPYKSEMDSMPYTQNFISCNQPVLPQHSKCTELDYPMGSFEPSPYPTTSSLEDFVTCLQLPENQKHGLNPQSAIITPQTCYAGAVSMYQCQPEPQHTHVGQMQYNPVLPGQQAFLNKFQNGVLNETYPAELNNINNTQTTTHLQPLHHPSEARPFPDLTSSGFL

SMILES | EC50 [nM]
Cc1ccc(-c2cc(-c3cccc(F)c3)n[nH]2)c(O)c1 | 650
Cc1ccc(-c2cc(-c3ccc(F)cc3)n[nH]2)c(O)c1 | 250
Cc1ccc(-c2cc(-c3ccc(Cl)cc3)n[nH]2)c(O)c1 | 4000

Same assay, conditions: HG2L7.5c1 HepG2 DRE-luciferase reporter, 24 h; at 10 µM; stronger effect = higher value

SMILES | activation
Cc1cccc(C)c1NC(=O)c1ccc(C(=O)Nc2c(C)cccc2C)nc1 | inactive
COc1ccc(-c2cc(-c3ccc(C)cc3O)[nH]n2)cc1 | 15.6%
Nc1nc(Cl)cc(Nc2ccccc2F)n1 | inactive
Cc1ccnc(NC(=O)CSc2nc3ccccc3s2)c1 | inactive
COc1ccc(Nc2cc(Cl)nc(N)n2)cc1OC | inactive
O=C(CSc1nc2ccccc2s1)Nc1ccccn1 | 18.9%
Cc1cc(Br)cc(C)c1Nc1ccnc(Nc2ccc(C#N)cc2)n1 | inactive
COc1ccc(NC(=O)c2ccc(C(=O)Nc3ccc(OC)cc3OC)nc2)c(OC)c1 | inactive
COc1ccc(O)c(-c2cc(-c3cccs3)[nH]n2)c1 | inactive
CCOC(=O)c1c(C)nn(-c2cc(Cl)ccc2Cl)c1C | inactive
COc1ccc(Nc2cc(Cl)nc(N)n2)cc1 | inactive
CN(Cc1cc(-c2cccs2)n[nH]1)Cc1coc2ccccc2c1=O | inactive
O=C(CSc1nc(-c2ccc(F)cc2)cs1)Nc1ccccn1 | inactive
Cc1csc(SCC(=O)Nc2ccccn2)n1 | inactive
O=C(CSc1nc2ccccc2s1)Nc1ccc(Cl)cn1 | inactive
CCOc1ccccc1NC(=O)c1ccc(C(=O)Nc2ccccc2OCC)nc1 | 48.4%
Cc1cc(Nc2ccc(F)cc2)nc(N)n1 | inactive
Cc1ccc(O)c(-c2cc(-c3ccccc3Cl)[nH]n2)c1 | 32%
Nc1nc(Cl)cc(Nc2ccc(Oc3ccccc3)cc2)n1 | 25.2%
Cc1cccc(NC(=O)c2cc(-c3ccc(C)cc3O)n[nH]2)c1 | inactive
Cc1ccc(NC(=O)c2ccc(C(=O)Nc3ccc(C)cc3C)nc2)c(C)c1 | inactive
COc1ccc(Cl)cc1NC(=O)c1ccc(C(=O)Nc2cc(Cl)ccc2OC)nc1 | inactive
